pIC50: −log10 of the molar value. Each block holds one compound with its values, some of them ahead of it. Active and inactive are the calls of the source. The calls are words filed in the database; no cut-off is given here.
Key:
[1] = test system: Mus musculus; test: Acute toxicity in C57BL/6J mouse assessed as weight loss at 10 mg/kg, sc after 9 days; assay type: organism-based; set-up: dose 10 mg/kg, route subcutaneous; conditions: in vivo, 216 h
Procedure, shortened: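 Male C57BL/6J mice, 8 weeks old, were acclimated 3 days and then given a single sc injection of 1, 3 or 10 mg/kg in 25% DMSO/saline vehicle (up to 200 μL), n = 4 per group. Weight, behaviour and appearance were monitored daily for 9 days before sacrifice. The humane end point was visible duress or weight loss over 15% of the original.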

[2] = Metabolic stability in mouse liver microsomes after 1 hr by LC/MS/MS analysis; assay type: ADME, Microsome; conditions: read-out: Stability
Procedure, shortened: (§1)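 Compound incubated at 37 °C for 60 min with 1 mg/mL human or mouse liver microsomes in 100 mM KH2PO4, 3 mM MgCl2, pH 7.4, with 2 mM NADPH or without it. Stopped with ice-cold methanol, then precipitate removed. Analyzed by LC/MS/MS as % remaining versus time zero. Duplicates.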

[3] = test system: Mus musculus; test: Acute toxicity in C57BL/6J mouse assessed as lesions in lungs at 1 to 10 mg/kg, sc after 9 days; assay type: organism-based; set-up: dose 1-10 mg/kg, route subcutaneous; conditions: in vivo, 216 h
Procedure, shortened: (§2)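 Male C57BL/6J mice, 8 weeks old, received a single sc dose (1, 3 or 10 mg/kg in 25% DMSO/saline, n = 4 per group) and were sacrificed after 9 days. Two representative animals per group were fixed in 10% formalin. Cecum, duodenum, heart, ileum, kidney, liver, lung, pancreas, spleen and stomach were examined blind by a veterinary pathologist and lesions graded mild, moderate or severe.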

[4] = test system: LNCaP; test: Induction in p21 level in human LNCAP cells after 72 hrs by RT-PCR analysis; assay type: functional, cell-based
Procedure, shortened: (§3)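 LNCaP cells, 50 000 per well, adhered 36–48 h, then treated with 1, 3 or 10 μM for 72 h. Total RNA extracted on columns and transcripts quantified by RT-qPCR.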

[5] = test system: LNCaP; test: Genotoxicity in human LNCAP cells assessed as DNA strand breaks at 10 uM after 48 hrs by comet assay; assay type: toxicity, cell-based
Procedure, shortened: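 LNCaP cells, 100 000 per well, adhered 36–48 h, then treated 48 h at 10 μM (5 μM doxorubicin for 4 h as control). Alkaline comet assay imaged at 10× by confocal microscopy. More than 100 comets scored per condition. Damage reported as % DNA in tail.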

[6] = test system: LNCaP; test: Induction in GADD45A level in human LNCAP cells after 72 hrs by RT-PCR analysis; assay type: functional, cell-based; procedure, shortened: as §3
[7] = test system: LNCaP; test: Induction in cellular p53 level in human LNCAP cells at 10 uM after 72 hrs by ELISA; assay type: functional, cell-based
Procedure, shortened: (§4)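 LNCaP cells treated 72 h at 10 μM. DMSO vehicle and 1 μM doxorubicin for 24 h served as controls. RPB1 measured with an RPB1-specific ELISA and total p53 with a pan-p53 ELISA. Biological triplicates.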

[8] = test system: Mus musculus; test: Acute toxicity in C57BL/6J mouse assessed as lesions in stomach at 1 to 10 mg/kg, sc after 9 days; assay type: organism-based; set-up: dose 1-10 mg/kg, route subcutaneous; conditions: in vivo, 216 h; procedure, shortened: as §2
[9] = test system: Mus musculus; test: Acute toxicity in C57BL/6J mouse assessed as lesions in pancreas at 1 to 10 mg/kg, sc after 9 days; assay type: organism-based; set-up: dose 1-10 mg/kg, route subcutaneous; conditions: in vivo, 216 h; procedure, shortened: as §2
[10] = test system: LNCaP; test: Antitumor activity against human LNCAP cells xenografted in NSG immunocompromised mouse model assessed as tumor growth inhibition at 1 mg/kg, sc administered once every 3 days for a cycle of six injections measured 2 days post last injection relative to control; assay type: functional; conditions: route subcutaneous
Procedure, shortened: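 Male NSG mice engrafted in the left flank with 2.5 million LNCaP cells in 1:1 media/matrigel. Treatment began at ~200 mm3 (0.5 × L × W2): 1 mg/kg sc in 20% DMSO/normal saline, or vehicle alone, every 3 days for six injections, 14 mice per group. Sacrificed 2 days after the last dose. Tumor weights compared with vehicle (T/C).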

[11] = test system: Mus musculus; test: Toxicity in C57BL/6J mouse assessed as total WBC count at 1 mg/kg, sc administered once every 3 days for a cycle of six injections measured 2 days post last injection; assay type: organism-based; set-up: dose 1 mg/kg, route subcutaneous; conditions: in vivo, 48 h
Procedure, shortened: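 Male C57BL/6J mice, blood taken by retroorbital bleed before dosing; after 1 week recovery, sc injections once every 3 d in 20% DMSO:normal saline, six injections; bled again at end point (2 days after final injection). K2EDTA blood sent for hematology (WBC, RBC, hemoglobin, neutrophils, lymphocytes); n = 5, mean with std.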

[12] = test system: LNCaP; test: Reduction in cellular RPB1 level in human LNCAP cells at 10 uM after 72 hrs by ELISA; assay type: functional, cell-based; procedure, shortened: as §4
[13] = Metabolic stability in human liver microsomes after 1 hr by LC/MS/MS analysis in presence of NADPH; assay type: ADME, Microsome; conditions: read-out: Stability; procedure, shortened: as §1
[14] = test system: Mus musculus; test: Toxicity in NSG immunocompromised mouse model xenografted with human LNCAP cells assessed as weight loss at 1 mg/kg, sc administered once every 3 days for a cycle of six injections; assay type: organism-based; set-up: dose 1 mg/kg, route subcutaneous; conditions: in vivo, 72 h
Procedure, shortened: (§5)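 Male NSG mice engrafted in the left flank with 2.5 million LNCaP cells in 1:1 media/matrigel; dosing began at ~200 mm3 tumours (0.5 × L × W2). Compound or vehicle given sc in 20% DMSO/normal saline once every 3 d for six injections, n = 14 per group; weight and general health checked daily, sacrifice 2 days after final injection.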

[15] = test system: LNCaP; test: Cytotoxicity against human LNCAP cells after 72 hrs by WST-1 assay; assay type: functional, cell-based
Procedure, shortened: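 LNCaP cells seeded at 5000–7500 per well and left to adhere 36–48 h. Compound added in fresh medium for 72 h. Metabolic activity read by WST-1 and IC50 derived from the dose–response. Biological triplicates.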

[16] = test system: Mus musculus; test: Acute toxicity in C57BL/6J mouse assessed as lesions in GI tract at 1 to 10 mg/kg, sc after 9 days; assay type: organism-based, Gastrointestinal tract; set-up: dose 1-10 mg/kg, route subcutaneous; conditions: in vivo, 216 h; procedure, shortened: as §2
[17] = test system: Mus musculus; test: Toxicity in C57BL/6J mouse assessed as weight loss at 1 mg/kg, sc administered every 3 days for a cycle of 3 injections; assay type: organism-based; set-up: dose 1 mg/kg, route subcutaneous; conditions: in vivo, 72 h
Procedure, shortened: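 8-week-old male C57BL/6J mice, acclimated 3 days, groups of three, dosed sc in 25% DMSO/saline vehicle once every 3 days, sacrificed 2 days after the last injection. Body weight recorded on injection days and at end point; humane end point set at visible duress or >15% loss of original body weight.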

[18] = test system: Mus musculus; test: Toxicity in C57BL/6J mouse assessed as morbidity at 1 mg/kg, sc administered every 3 days for a cycle of 3 injections; assay type: organism-based; set-up: dose 1 mg/kg, route subcutaneous; conditions: in vivo, 72 h
Procedure, shortened: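 Male C57BL/6J mice, 3 per group, given 1 mg/kg sc every 3 days. Weight recorded on injection days. Watched for signs of duress. Humane end point was visible duress or weight loss over 15% of starting body weight.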

[19] = test system: Mus musculus; test: Acute toxicity in C57BL/6J mouse at 1 to 10 mg/kg, sc after 9 days; assay type: organism-based; set-up: dose 1-10 mg/kg, route subcutaneous; conditions: in vivo, 216 h
Procedure, shortened: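 Single sc injection in male 8-week-old C57BL/6J mice (1, 3 or 10 mg/kg in 25% DMSO/saline; n = 4 per group), followed for 9 days with daily weighing, then sacrifice. Toxicity was assessed by blinded histopathology of two mice per group and by blinded serum ALT, AST, total bilirubin, BUN and creatinine from retroorbital blood of all mice.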

[20] = test system: Mus musculus; test: Acute toxicity in C57BL/6J mouse assessed as ALT level at 3 mg/kg, sc after 9 days; assay type: organism-based; set-up: dose 3 mg/kg, route subcutaneous; conditions: in vivo, 216 h
Procedure, shortened: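 Male C57BL/6J mice, 8 weeks old, acclimated 3 days, then given a single sc injection of 1, 3 or 10 mg/kg in 25% DMSO/saline (4 per group). Weighed daily for 9 days, then sacrificed. Serum taken by retroorbital bleed and spun at 6000 rpm for 5 min. ALT, AST, total bilirubin, BUN and creatinine measured by an outside lab, blinded.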

[21] = test system: Mus musculus; test: Toxicity in NSG immunocompromised mouse model xenografted with human LNCAP cells assessed as distress at 1 mg/kg, sc administered once every 3 days for a cycle of six injections; assay type: organism-based; set-up: dose 1 mg/kg, route subcutaneous; conditions: in vivo, 72 h; procedure, shortened: as §5
[22] = test system: LNCaP; test: Induction in IGFBP3 level in human LNCAP cells after 72 hrs by RT-PCR analysis; assay type: functional, cell-based; procedure, shortened: as §3
[23] = test system: Mus musculus; test: Acute toxicity in C57BL/6J mouse assessed as lesions in heart at 1 to 10 mg/kg, sc after 9 days; assay type: organism-based; set-up: dose 1-10 mg/kg, route subcutaneous; conditions: in vivo, 216 h; procedure, shortened: as §2
[24] = test system: Mus musculus; test: Toxicity in C57BL/6J mouse assessed as total RBC count at 1 mg/kg, sc administered once every 3 days for a cycle of six injections measured 2 days post last injection; assay type: organism-based; set-up: dose 1 mg/kg, route subcutaneous; conditions: in vivo, 48 h
Procedure, shortened: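 Five male C57BL/6J mice bled retroorbitally into K2EDTA tubes at baseline. After 1 week of recovery they were given 1 mg/kg sc in 20% DMSO/saline every 3 days for six injections, then bled again at the end point. Hematology (WBC, RBC, hemoglobin, neutrophils, lymphocytes) measured externally. Mean of five animals, ± std.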

[25] = Metabolic stability in mouse liver microsomes after 1 hr by LC/MS/MS analysis in presence of NADPH; assay type: ADME, Microsome; conditions: read-out: Stability; procedure, shortened: as §1
[26] = Metabolic stability in human liver microsomes after 1 hr by LC/MS/MS analysis; assay type: ADME, Microsome; conditions: read-out: Stability; procedure, shortened: as §1
[27] = Drug uptake in human LNCAP cell nucleus at 2 uM after 24 hrs by confocal microscopic analysis; assay type: ADME, cell-based
Procedure, shortened: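 LNCaP cells incubated 24 h with 2 μM of the fluorescein-conjugated polyamide. Nuclear localization imaged by confocal microscopy.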

[28] = Drug uptake in nucleus of C57BL/6J mouse liver at 3 mg/kg, sc after 24 hrs by confocal microscopic analysis; assay type: ADME, organism-based; set-up: dose 3 mg/kg, route subcutaneous; conditions: in vivo
Procedure, shortened: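 Male C57BL/6J mice, 2 per group, injected with 50 nmol (~3 mg/kg) of fluorescein-conjugated polyamide and sacrificed 24 h later. Liver fixed in 10% formalin for 48 h, cryoprotected in 15% then 30% sucrose, and frozen. Nuclear fluorescence assessed by confocal microscopy in 10 μm sections.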

SMILES: Cn1cc2cc1C(=O)NCCCC(=O)Nc1cn(C)c(n1)C(=O)Nc1cc(n(C)c1)C(=O)Nc1cc(n(C)c1)C(=O)Nc1cc(n(C)c1)C(=O)NCC[C@@H](N)C(=O)Nc1cn(C)c(n1)C(=O)Nc1cc(n(C)c1)C(=O)Nc1cc(n(C)c1)C(=O)N2
- Activity [1]: Non-toxic

SMILES: CC(=O)N[C@H](CCNC(=O)c1cc(NC(=O)c2cc(NC(=O)c3cc(NC(=O)c4nccn4C)cn3C)cn2C)cn1C)C(=O)Nc1cn(C)c(C(=O)Nc2cc(C(=O)Nc3cc(C(=O)Nc4cc(C(=O)NCCCN(C)CCCNC(=O)c5cccc(C(=O)O)c5)n(C)c4)n(C)c3)n(C)c2)n1
- remaining at 1 h [2]: > 90%
- Activity [3]: Non-toxic
- Activity [4]: Dose-dependent effect
- Activity [5]: Non-toxic
- Activity [6]: Dose-dependent effect
- Activity [7]: Active
- Activity [8]: Non-toxic
- Activity [9]: Non-toxic
- T/C [10]: 52.4%
- Activity [11]: Non-toxic
- Activity [12]: Active
- remaining at 1 h [13]: > 90%
- Activity [14]: Non-toxic
- Activity [15]: Dose-dependent effect
- pIC50 [15]: 5.68
- Activity [16]: Non-toxic
- Activity [17]: Non-toxic
- Activity [18]: Non-toxic
- Activity [19]: Non-toxic
- Activity [20]: 29 U/L
- Activity [21]: Non-toxic
- Activity [22]: Dose-dependent effect
- Activity [23]: Non-toxic
- Activity [24]: Non-toxic
- remaining at 1 h [25]: > 90%
- remaining at 1 h [26]: > 90%

- Drug uptake [27]: Active
- Drug uptake [28]: Active
SMILES: CC(=O)N[C@H](CCNC(=O)c1cc(NC(=O)c2cc(NC(=O)c3cc(NC(=O)c4nccn4C)cn3C)cn2C)cn1C)C(=O)Nc1cn(C)c(C(=O)Nc2cc(C(=O)Nc3cc(C(=O)Nc4cc(C(=O)NCCCN(C)CCCNC(=S)Nc5ccc(-c6c7ccc(=O)cc-7oc7cc(O)ccc67)c(C(=O)O)c5)n(C)c4)n(C)c3)n(C)c2)n1

Reference: ChEMBL document CHEMBL2429803, “Animal toxicity of hairpin pyrrole-imidazole polyamides varies with the turn unit” (J Med Chem, 2013)
